Assay results taken from PMC9719863 (Molecular Metabolism, 2022).
*1 amine or outer side, *2 acyl side, *3 side chain or, on linkers, in order; H or OH if unused. Where a SMILES comes first, the peptide text is derived from it. Side-chain parts run from the residue outwards. The star is where a group is joined. γGlu = O=C(O)[C@H](CCC(=O)[*:2])N[*:1]; Palmitoyl = CCCCCCCCCCCCCCCC(=O)*

Key:
mGIPR = target: T1, mGIPR (Mus musculus, UniProt Q0P543); experiment: cAMP CRE-luciferase assay in BHK cells expressing GIPR; type: cell-based
T1 sequence (Q0P543 19-460): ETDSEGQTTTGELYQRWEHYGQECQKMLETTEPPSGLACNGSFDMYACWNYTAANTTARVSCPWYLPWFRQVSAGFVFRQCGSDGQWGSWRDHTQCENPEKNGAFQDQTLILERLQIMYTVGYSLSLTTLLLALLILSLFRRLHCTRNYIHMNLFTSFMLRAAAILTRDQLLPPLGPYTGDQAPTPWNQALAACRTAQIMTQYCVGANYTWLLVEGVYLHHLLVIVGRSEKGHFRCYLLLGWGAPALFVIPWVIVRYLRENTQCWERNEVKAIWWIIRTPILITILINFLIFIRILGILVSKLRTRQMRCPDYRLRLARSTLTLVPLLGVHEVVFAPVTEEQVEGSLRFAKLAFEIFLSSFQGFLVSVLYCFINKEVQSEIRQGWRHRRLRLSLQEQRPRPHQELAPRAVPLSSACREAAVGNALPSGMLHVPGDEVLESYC

Pharmacokinetic = type: in vivo; details: male, C57BL/6 J, mouse, plasma, sc, 500 nmol/kg
Outline: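 Male C57BL/6J mice fed 58% fat, high-sugar diet ≥16 weeks (61–74 g) received one SC dose of 500 nmol/kg, n = 4. Plasma sampled 5 min to 72 h, methanol-precipitated (14-fold), centrifuged, diluted 3-fold in 0.1% formic acid, and quantified by LC-MS selected ion monitoring against plasma standards (0.5–4000 nM). Parameters derived noncompartmentally with sparse sampling.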

DIO mice [1] = details: with the GLP-1R agonist liraglutide; cited from earlier work
hGIPR = target: T2, hGIPR (Homo sapiens, UniProt P48546); experiment: cAMP CRE-luciferase assay in BHK cells expressing GIPR; type: cell-based; details: agonist mode, without native ligand
T2 sequence (P48546 22-466): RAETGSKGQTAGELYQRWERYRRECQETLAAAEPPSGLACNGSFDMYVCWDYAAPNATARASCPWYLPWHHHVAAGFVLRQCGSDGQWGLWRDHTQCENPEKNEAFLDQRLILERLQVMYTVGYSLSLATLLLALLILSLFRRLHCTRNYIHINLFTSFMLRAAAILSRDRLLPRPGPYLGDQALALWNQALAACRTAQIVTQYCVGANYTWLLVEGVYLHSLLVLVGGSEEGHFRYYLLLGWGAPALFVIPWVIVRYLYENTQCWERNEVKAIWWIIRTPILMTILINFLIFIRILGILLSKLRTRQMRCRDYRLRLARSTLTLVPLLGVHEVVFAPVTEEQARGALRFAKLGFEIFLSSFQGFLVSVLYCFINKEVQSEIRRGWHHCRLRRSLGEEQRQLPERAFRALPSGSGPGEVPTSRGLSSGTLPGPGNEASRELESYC

hGLP-1R = hGLP-1R (Homo sapiens, UniProt P43220); experiment: cAMP CRE-luciferase assay in BHK cells expressing GLP-1R; type: cell-based
Chain of hGLP-1R (P43220 24-463): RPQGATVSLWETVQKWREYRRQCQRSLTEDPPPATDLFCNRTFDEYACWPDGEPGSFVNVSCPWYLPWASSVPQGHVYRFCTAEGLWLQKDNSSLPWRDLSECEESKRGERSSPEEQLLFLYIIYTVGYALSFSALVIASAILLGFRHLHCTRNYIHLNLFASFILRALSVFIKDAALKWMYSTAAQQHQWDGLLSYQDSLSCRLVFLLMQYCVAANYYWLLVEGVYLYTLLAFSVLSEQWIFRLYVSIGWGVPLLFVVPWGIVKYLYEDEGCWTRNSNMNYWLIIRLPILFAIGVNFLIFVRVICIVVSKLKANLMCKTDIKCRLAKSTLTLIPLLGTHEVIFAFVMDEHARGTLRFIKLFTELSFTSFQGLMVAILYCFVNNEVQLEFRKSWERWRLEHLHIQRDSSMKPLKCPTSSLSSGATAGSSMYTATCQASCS
Outline: (§1)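 Stably transfected BHK cells carried receptor plus CRE-firefly luciferase reporter, seeded 5,000/well overnight, then DPBS-washed. 12-point dilutions in DMEM (no phenol red), 10 mM HEPES, 1% ovalbumin, 0.1% Pluronic F-68, ± EC80 native ligand (antagonist mode), 3 h, 37 °C. Luminescence read after SteadyLite, 30 min RT. EC50/IC50 by nonlinear regression of log concentration vs response; duplicate experiment.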

mGLP-1R = target: T3, mGLP-1R (Mus musculus, UniProt O35659); experiment: cAMP CRE-luciferase assay in BHK cells expressing GLP-1R; type: cell-based; details: antagonist mode, compared with hGLP-1R
T3 sequence (O35659 22-463): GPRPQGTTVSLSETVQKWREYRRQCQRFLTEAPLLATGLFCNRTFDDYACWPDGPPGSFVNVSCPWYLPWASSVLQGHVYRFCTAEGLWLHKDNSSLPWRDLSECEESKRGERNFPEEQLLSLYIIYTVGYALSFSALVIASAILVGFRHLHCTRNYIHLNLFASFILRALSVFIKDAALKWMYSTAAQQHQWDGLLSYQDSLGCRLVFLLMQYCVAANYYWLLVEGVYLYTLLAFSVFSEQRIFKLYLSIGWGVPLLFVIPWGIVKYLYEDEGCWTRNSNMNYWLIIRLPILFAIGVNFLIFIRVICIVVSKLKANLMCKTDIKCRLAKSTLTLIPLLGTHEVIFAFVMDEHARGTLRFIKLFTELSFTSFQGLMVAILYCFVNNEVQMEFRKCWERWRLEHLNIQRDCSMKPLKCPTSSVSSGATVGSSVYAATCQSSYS
Outline: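 Stably transfected BHK cells with receptor and CRE-firefly luciferase reporter, 5,000 cells/well, incubated overnight and washed in DPBS. Exposed 3 h at 37 °C to a 12-point serial dilution of test compound with EC80 native ligand, in DMEM (no phenol red) with 10 mM HEPES, 1% ovalbumin, 0.1% Pluronic F-68.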

hGcgR = hGcgR (Homo sapiens, UniProt P47871); experiment: cAMP CRE-luciferase assay in BHK cells expressing glucagon receptor; type: cell-based
Chain of hGcgR (P47871 26-477): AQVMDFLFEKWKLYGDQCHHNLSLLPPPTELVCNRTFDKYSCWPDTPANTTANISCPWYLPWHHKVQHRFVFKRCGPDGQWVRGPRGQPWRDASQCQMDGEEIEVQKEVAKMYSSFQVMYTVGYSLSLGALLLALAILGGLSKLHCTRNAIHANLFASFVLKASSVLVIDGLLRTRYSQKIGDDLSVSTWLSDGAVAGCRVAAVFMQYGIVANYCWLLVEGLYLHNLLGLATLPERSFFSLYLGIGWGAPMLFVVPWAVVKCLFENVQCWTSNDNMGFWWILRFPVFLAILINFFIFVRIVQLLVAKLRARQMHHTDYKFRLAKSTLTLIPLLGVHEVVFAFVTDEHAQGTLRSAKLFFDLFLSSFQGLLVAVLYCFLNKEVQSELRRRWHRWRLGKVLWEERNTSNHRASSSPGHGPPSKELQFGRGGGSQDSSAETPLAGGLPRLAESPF
Outline: as §1

mGcgR = mGcgR (Mus musculus, UniProt Q61606); experiment: as above; type: cell-based
Chain of mGcgR (Q61606 27-485): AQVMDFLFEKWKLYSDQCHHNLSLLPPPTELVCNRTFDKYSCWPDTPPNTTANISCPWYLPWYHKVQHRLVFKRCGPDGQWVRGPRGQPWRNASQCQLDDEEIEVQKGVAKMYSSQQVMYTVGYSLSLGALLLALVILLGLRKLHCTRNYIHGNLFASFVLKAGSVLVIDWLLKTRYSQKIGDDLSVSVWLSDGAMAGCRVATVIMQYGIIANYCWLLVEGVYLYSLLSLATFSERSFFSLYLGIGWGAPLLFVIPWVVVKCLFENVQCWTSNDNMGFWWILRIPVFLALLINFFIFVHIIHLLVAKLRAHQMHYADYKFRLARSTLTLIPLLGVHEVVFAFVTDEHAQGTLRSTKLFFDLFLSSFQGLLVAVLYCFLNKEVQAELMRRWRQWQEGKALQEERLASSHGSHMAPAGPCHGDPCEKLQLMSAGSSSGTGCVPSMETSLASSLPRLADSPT
Outline: as §1

DIO mice [2] = experiment: Intraperitoneal glucose tolerance test; type: in vivo, mouse; details: IPGTT (Figure 6C,D) and oral glucose tolerance test (Supplemental figure 3)
Outline: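 Male C57BL/6J mice on 58% fat, high-sugar diet for ≥16 weeks, fasted 6 h. Antagonist (500 or 1500 nmol/kg) injected 2 h before glucose; semaglutide 2 nmol/kg injected 1 h before. Glucose 2.5 g/kg (20% solution) given i.p. or by oral gavage. Tail-vein glucose measured from baseline.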

DIO mice [3] = experiment: Oral glucose tolerance test; type: in vivo, mouse; details: high dose (1500 nmol/kg) SC prior to oral gavage of glucose 2.5 g/kg, n = 8 per group
Outline: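 DIO male C57BL/6J mice (58% fat, high-sugar diet ≥16 weeks), fasted 6 h with water available. Antagonist injected 2 h before oral gavage of 2.5 g/kg glucose (20% solution). Tail-vein blood glucose measured from baseline; glucose integrated AUC derived.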

DIO male C57BL/6 J mice = experiment: Chronic once-daily dosing study on body weight in DIO mice; type: in vivo, mouse; details: for Percent change in body weight: 27-28 d, n = 8
Outline: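 DIO male C57BL/6J mice (58% fat, high-sugar diet, ~12 weeks; >55 g) housed 4/cage at 22 °C on a 12 h light–dark cycle. Groups of n = 8 were normalized for body weight. Test compound was given SC once daily in the light cycle for 28 days, in pH 7.4 vehicle (0.05% polysorbate-80, 50 mM sodium phosphate, 70 mM NaCl). Body weight was taken every other day before dosing, as % change from initial.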

intact human islets = experiment: Human islet perifusion, insulin secretion; type: cell-based; details: islets from two human donors, 7 1 uM, 4 technical replicates per donor
Outline: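 Islets from human donors (purity ≥80%) recovered overnight in RPMI with 6.7 mM glucose and 10% FBS, then used within 4 days. 75 handpicked islets per chamber in KRPH buffer (2.7 mM glucose, pH 7.4). Equilibrated 48 min (1% then 0.1% BSA), then perifused in intervals with 1 uM antagonist in KRPH + 0.1% BSA. Insulin measured by Lumit immunoassay.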

| SMILES | Fold less potent at mGIPR than 7 in vitro (mGIPR; 13 compared with 7) | AUC (Pharmacokinetic) | half-life (Pharmacokinetic) | Weight loss when co-administrated with liraglutide (DIO mice [1]) | Agonism at the hGIPR (cAMP production by peptide alone) (hGIPR) | Agonism at the mGIPR (cAMP production by peptide alone) (mGIPR; agonist mode, without native ligand) | Agonism at hGLP-1R (maximal) (hGLP-1R; agonist mode, Figure 3C) | % inhibition of native GLP-1 action, hGLP-1R (hGLP-1R; antagonist mode) | Antagonism at mGLP-1R (mGLP-1R) | EC50 (hGcgR) | EC50 (mGcgR) | Antagonism at mGcgR (mGcgR; antagonist mode vs glucagon) | Effect on semaglutide mediated reductions in blood glucose (DIO mice [2]) | Glucose control in OGTT (endogenous incretin action) (DIO mice [3]) | Glucose iAUC in IPGTT on day 26, high dose (DIO male C57BL/6 J mice; 7 alone 1500 nmol/kg/d, 24 h after compound injection) | Percent change in body weight (DIO male C57BL/6 J mice; 7 at 500 nmol/kg/d SC once daily) | Percent change in body weight (DIO male C57BL/6 J mice; 7 at 1500 nmol/kg/d SC once daily) | Fasted insulin (DIO male C57BL/6 J mice; 6 h fast on day 27 of treatment, plasma) | Glucose control in IPGTT on day 26 (DIO male C57BL/6 J mice; 24 h after compound injection, semaglutide 2 nmol/kg/d, semaglutide plus 7, 7 alone 500 nmol/kg/d) | Insulin secretion in response to GIPR antagonist alone (high glucose) (intact human islets) |
| --- | --- | --- | --- | --- | --- | --- | --- | --- | --- | --- | --- | --- | --- | --- | --- | --- | --- | --- | --- | --- |
| CCCCCCCCCCCCCCCC(=O)N[C@@H](CCC(=O)N[C@@H](CCC(=O)NCCCC[C@H](NC(=O)[C@H](CC(=O)O)NC(=O)[C@H](CO)NC(=O)[C@@H](NC(=O)[C@H](Cc1ccccc1)NC(=O)[C@@H](NC(C)=O)[C@@H](C)O)[C@@H](C)CC)C(=O)N[C@@H](CO)C(=O)N[C@H](C(=O)N[C@@H](C)C(=O)N[C@@H](CC(C)C)C(=O)N[C@@H](CC(=O)O)C(=O)N[C@@H](CCCCN)C(=O)N[C@H](C(=O)N[C@@H](CCCNC(=N)N)C(=O)N[C@@H](CCC(N)=O)C(=O)N[C@@H](CCC(N)=O)C(=O)N[C@@H](CCC(=O)O)C(=O)N[C@@H](Cc1ccccc1)C(=O)N[C@H](C(=O)N[C@@H](CC(N)=O)C(=O)N[C@@H](Cc1c[nH]c2ccccc12)C(=O)N[C@@H](CC(C)C)C(=O)N[C@@H](CC(C)C)C(=O)N[C@@H](C)C(=O)N[C@@H](CCC(N)=O)C(=O)N[C@@H](CCCCN)C(=O)NCC(=O)N[C@@H](CCCCN)C(=O)N[C@@H](CCCCN)C(=O)N[C@@H](CC(N)=O)C(=O)N[C@@H](CC(=O)O)C(=O)N[C@@H](Cc1c[nH]c2ccccc12)C(=O)N[C@@H](CCCCN)C(=O)N[C@@H](Cc1c[nH]cn1)C(=O)N[C@@H](CC(N)=O)C(=O)N[C@H](C(=O)N[C@H](C(=O)N[C@@H](CCC(N)=O)C(N)=O)[C@@H](C)O)[C@@H](C)CC)C(C)C)[C@@H](C)CC)[C@@H](C)CC)C(=O)O)C(=O)O [Peptide 13, [N^α-Ac, L14, R18, E21] hGIP(5–42)-K10 (γEγE-C16)] (Ac-TFISDK([γGlu-γGlu-Palmitoyl])SIALDKIRQQEFVNWLLAQKGKKNDWKHNITQ-NH2) | ~5 fold | 21.1 µM·h | 1.12 h | did not improve weight loss |  |  |  |  |  |  |  |  |  |  |  |  |  |  |  |  |
| CCCCCCCCCCCCCCCC(=O)N[C@@H](CCC(=O)NCCCC[C@H](NC(=O)[C@H](Cc1ccc(O)cc1)NC(=O)[C@H](CC(=O)O)NC(=O)[C@H](CO)NC(=O)[C@@H](NC(=O)[C@H](Cc1ccccc1)NC(=O)[C@@H](NC(C)=O)[C@@H](C)O)[C@@H](C)CC)C(=O)N[C@H](C(=O)N[C@@H](C)C(=O)N[C@@H](CC(C)C)C(=O)N[C@@H](CC(=O)O)C(=O)N[C@@H](CCCCN)C(=O)N[C@H](C(=O)N[C@@H](CCCNC(=N)N)C(=O)N[C@@H](CCC(N)=O)C(=O)N[C@@H](CCC(N)=O)C(=O)N[C@@H](CCC(=O)O)C(=O)N[C@@H](Cc1ccccc1)C(=O)N[C@H](C(=O)N[C@@H](CC(N)=O)C(=O)N[C@@H](Cc1c[nH]c2ccccc12)C(=O)N[C@@H](CC(C)C)C(=O)N[C@@H](CC(C)C)C(=O)N[C@@H](C)C(=O)N[C@@H](CCC(N)=O)C(=O)N[C@@H](CCCCN)C(=O)NCC(=O)O)C(C)C)[C@@H](C)CC)[C@@H](C)CC)C(=O)O [Peptide 7, [Nα-Ac, L14, R18, E21] hGIP(5–31)-K11 (γE-C16)] |  |  | 8.45 h |  | negligible cAMP production as agonists | negligible cAMP production as agonists | ≤ 20% | 68% | less antagonism at the mGLP-1R relative to hGLP-1R | > 12 µM | > 7 µM | no antagonism | did not affect semaglutide mediated reductions in blood glucose | worsened glucose control | numeric but insignificant lowering of glucose iAUC | +2.57% | −2.88% | did not modify reduction in fasting insulin levels seen with semaglutide treatment | significantly improved glucose control compared to controls | modest and transient, statistically insignificant rise in insulin secretion |
